Source: ChEMBL document CHEMBL4229446, “Development of Novel Monoamine Oxidase-B (MAO-B) Inhibitors with Reduced Blood-Brain Barrier Permeability for the Potential Management of Noncentral Nervous System (CNS) Diseases” (J Med Chem, 2018)
pIC50: −log10 of the molar value.

Experiments:
[1] = target: T1, Amine oxidase [flavin-containing] A (Homo sapiens, UniProt P21397); experiment: Inhibition of human recombinant MAO-A expressed in baculovirus infected BTI-TN-5B1-4 insect cells using tyramine as substrate preincubated for 1 hr followed by substrate addition and measured after 30 mins by resazurin dye-based fluorescence assay
T1 sequence (P21397 whole entry): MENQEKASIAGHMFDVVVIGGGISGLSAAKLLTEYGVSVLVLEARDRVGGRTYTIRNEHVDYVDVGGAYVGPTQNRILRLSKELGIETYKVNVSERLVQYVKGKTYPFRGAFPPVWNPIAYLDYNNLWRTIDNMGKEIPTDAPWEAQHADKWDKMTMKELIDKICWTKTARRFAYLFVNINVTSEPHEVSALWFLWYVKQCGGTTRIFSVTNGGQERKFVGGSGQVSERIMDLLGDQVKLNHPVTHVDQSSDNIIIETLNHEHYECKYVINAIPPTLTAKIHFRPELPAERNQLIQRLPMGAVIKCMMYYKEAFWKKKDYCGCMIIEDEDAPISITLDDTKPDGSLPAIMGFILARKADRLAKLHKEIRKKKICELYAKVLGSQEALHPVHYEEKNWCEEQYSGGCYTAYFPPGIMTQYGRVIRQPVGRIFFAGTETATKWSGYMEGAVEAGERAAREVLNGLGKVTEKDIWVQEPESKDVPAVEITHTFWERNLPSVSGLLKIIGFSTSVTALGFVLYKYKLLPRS

[2] = target: T2, Amine oxidase [flavin-containing] B (Homo sapiens, UniProt P27338); experiment: Inhibition of human recombinant MAO-B expressed in baculovirus infected BTI-TN-5B1-4 insect cells using benzylamine as substrate preincubated for 1 hr followed by substrate addition and measured after 30 mins by resazurin dye-based fluorescence assay; type: cell-based
T2 sequence (P27338 whole entry): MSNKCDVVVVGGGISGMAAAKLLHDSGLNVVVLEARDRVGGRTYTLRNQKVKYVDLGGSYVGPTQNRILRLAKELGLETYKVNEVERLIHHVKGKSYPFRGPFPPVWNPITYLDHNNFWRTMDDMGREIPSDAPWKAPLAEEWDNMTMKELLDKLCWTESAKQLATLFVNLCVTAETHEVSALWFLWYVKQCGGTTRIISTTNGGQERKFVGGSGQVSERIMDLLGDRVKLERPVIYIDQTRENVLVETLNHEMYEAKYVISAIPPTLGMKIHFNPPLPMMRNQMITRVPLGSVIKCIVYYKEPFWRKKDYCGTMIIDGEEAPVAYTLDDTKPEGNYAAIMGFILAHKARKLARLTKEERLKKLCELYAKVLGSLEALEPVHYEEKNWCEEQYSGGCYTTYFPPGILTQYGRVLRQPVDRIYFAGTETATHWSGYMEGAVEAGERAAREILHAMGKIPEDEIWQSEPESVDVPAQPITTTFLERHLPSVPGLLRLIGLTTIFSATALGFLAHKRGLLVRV

P-gp (MDR1) = experiment: Efflux ratio of apparent permeability in MDCK2-MDR1 cells at 10 uM after 1 hr in absence of P-gp inhibitor verapamil by UPLC-MS/MS analysis; type: ADME, cell-based, Canis lupus familiaris; settings: dog, MDCK-MDR1
Summary of the method: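 MDCK-WT (MEM-α/10% FBS) or MDCK-MDR1 II (DMEM/10% FBS) cells were grown 3 days on 12-well transwells. Integrity was checked by TEER and 100 μM Lucifer yellow. Cells were washed in HBSS/10 mM HEPES. Compound at 10 μM was added apically or basally, in triplicate, ±100 μM verapamil. Receiver sampled at 1 h by UPLC-MS/MS. Efflux ratio = Papp B→A / Papp A→B.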

[3] = Efflux ratio of apparent permeability in MDCK-WT cells at 10 uM after 1 hr in absence of P-gp inhibitor verapamil by UPLC-MS/MS analysis; settings: dog
[4] = Metabolic stability in human plasma assessed as parent compound remaining at 5 uM after 4 hrs by UPLC-MS/MS analysis; type: ADME, cell-free; settings: read-out: Stability
Summary of the method: (§1)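 Compound at 5 μM was incubated in mouse or human plasma at 37 °C with shaking. Sampled at 0, 5, 15, 30, 60, 120 and 240 min and stopped with ice-cold acetonitrile/0.1% formic acid containing internal standard. Supernatants analysed by UPLC-MS/MS for parent remaining. Run in triplicate.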

[5] = Metabolic stability in mouse plasma assessed as parent compound remaining at 5 uM after 4 hrs by UPLC-MS/MS analysis; type: ADME, cell-free; settings: read-out: Stability; summary of the method: as §1
[6] = Metabolic stability in mouse liver microsomes assessed as parent compound remaining at 1 uM after 60 mins in presence of NADPH by UPLC-MS/MS analysis; type: ADME, microsome; settings: read-out: Stability
Summary of the method: (§2)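 Compound at 1 μM with 0.5 mg/mL mouse or human liver microsomes in 100 mM potassium phosphate pH 7.4, 3.3 mM MgCl2, 1 mM NADPH, at 37 °C. Started with NADPH; minus-NADPH control run. Stopped at 0, 5, 15, 30, 45 and 60 min with acetonitrile/formic acid plus internal standard. Parent remaining by UPLC-MS/MS, in triplicate.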

[7] = Metabolic stability in human liver microsomes assessed as parent compound remaining at 1 uM after 60 mins by UPLC-MS/MS analysis; type: ADME, microsome; settings: liver microsomes, read-out: Stability; summary of the method: as §2
[8] = Metabolic stability in cryopreserved mouse hepatocytes assessed as parent compound remaining at 1 uM after 60 mins by UPLC-MS/MS analysis; type: ADME, cell-based, Hepatocyte; settings: read-out: Stability
Mus musculus [9] = experiment: Acute toxicity in C57BL/6 mouse assessed as abnormal clinical signs at […], sc administered as single dose measured after 24 hrs post-injection; type: organism-based; settings: in vivo
[10] = Tmax in C57BL/6 mouse plasma at 22 mg/kg, iv administered as single dose measured 24 hrs by UPLC-MS/MS analysis; type: ADME, organism-based
Summary of the method: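 Plasma cleaned by protein precipitation with phospholipid removal, then UPLC-MS/MS in MRM mode. Tmax obtained by noncompartmental analysis.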

[11] = Cmax in C57BL/6 mouse plasma at 22 mg/kg, iv administered as single dose measured 24 hrs by UPLC-MS/MS analysis; type: ADME, organism-based; set-up: dose 22 mg/kg, route intravenous
Summary of the method: (§3)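 21 animals dosed at 0 min, 3 sacrificed at each of 0, 5, 15, 30 min, 1, 4 and 24 h. Plasma was extracted by protein precipitation with phospholipid removal. Brain was weighed, bead-homogenised in 50 mM ammonium formate and extracted in acidified organic solvent. Quantified by UPLC-MS/MS (MRM). Brain ng/g taken as ng/mL. Parameters came from noncompartmental analysis. Kp = AUClast brain/plasma.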

[12] = AUClast in C57BL/6 mouse plasma at 22 mg/kg, iv administered as single dose measured 24 hrs by UPLC-MS/MS analysis; type: ADME, organism-based; set-up: dose 22 mg/kg, time 0 - last, route intravenous; summary of the method: as §3
[13] = Apparent half-life of the terminal disposition phase in C57BL/6 mouse plasma at 22 mg/kg, iv administered as single dose measured 24 hrs by UPLC-MS/MS analysis; type: ADME, organism-based; settings: read-out: t1/2 lambda z (converted); summary of the method: as §3
[14] = Tmax in C57BL/6 mouse brain at 22 mg/kg, iv administered as single dose measured 24 hrs by UPLC-MS/MS analysis; type: ADME, organism-based
Summary of the method: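 Brains weighed, portion bead-homogenised in 50 mM ammonium formate, extracted in acidified organic solvent, quantified by UPLC-MS/MS. ng/g taken as ng/mL. Tmax from noncompartmental analysis.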

[15] = Cmax in C57BL/6 mouse brain at 22 mg/kg, iv administered as single dose measured 24 hrs by UPLC-MS/MS analysis; type: ADME, organism-based; set-up: dose 22 mg/kg, route intravenous; summary of the method: as §3
[16] = AUClast in C57BL/6 mouse brain at 22 mg/kg, iv administered as single dose measured 24 hrs by UPLC-MS/MS analysis; type: ADME, organism-based; set-up: dose 22 mg/kg, route intravenous, time 0 - last; summary of the method: as §3
[17] = Ratio of AUClast in brain to plasma in C57BL/6 mouse at 22 mg/kg, iv administered as single dose measured 24 hrs by UPLC-MS/MS analysis; type: ADME, organism-based; summary of the method: as §3
Mus musculus [18] = experiment: Acute toxicity in C57BL/6 mouse assessed as abnormal clinical signs at […], iv administered as single dose measured after 24 hrs post-injection; type: organism-based; settings: in vivo
Mus musculus [19] = experiment: Acute toxicity in C57BL/6 mouse assessed as abnormal clinical signs at […], po administered as single dose measured after 24 hrs post-injection; type: organism-based; settings: in vivo

Row | Structure (SMILES) | pIC50 [1] | pIC50 [2] | further results
1 | C[C@H](Cc1ccc(OCc2cccnc2)cc1)N(C)CC(=O)O | < 4.30 | < 4.30 | 
2 | C[C@H](Cc1ccc(OCc2cccc(C#N)c2)cc1)N(C)CC(=O)O | < 4.30 | 4.67 | 
3 | C[C@H](Cc1ccc(OCc2ccccc2)cc1)N(C)CC(=O)O | < 4.30 | 6.05 | 
4 | COC(=O)[C@H](Cc1ccc(OCc2cccc(Cl)c2)cc1)N(C)CC(=O)O | < 4.30 | 5.90 | 
5 | C[C@H](Cc1ccc(OCc2ccccn2)cc1)N(C)CC(=O)O | < 4.30 |  | 
6 | O=C(O)COCCN1CCN(C(c2ccccc2)c2ccc(Cl)cc2)CC1 (configuration not stated) [CETIRIZINE] |  |  | efflux ratio at 1 h, 10 µM (P-gp (MDR1)): 4.12; efflux ratio at 1 h, 10 µM [3]: 3
7 | CN(CC(=O)O)[C@H](CC#N)Cc1ccc(OCc2ccccc2)cc1 | < 4.30 | 6.27 | 
8 | C[C@H](Cc1ccc(OCc2ccc(C#N)cc2)cc1)N(C)CC(=O)O | < 4.30 | 5.43 | 
9 | C[C@H](Cc1ccc(OCc2ccc3ccccc3c2)cc1)N(C)CC(=O)O |  | 4.85 | 
10 | C[C@H](Cc1ccc(OCc2cccc(F)c2)cc1)N(C)CC(=O)O | < 4.30 | 6.06 | 
11 | C[C@H](Cc1ccc(OCc2ccncc2)cc1)N(C)CC(=O)O | < 4.30 | 4.66 | 
12 | COC(=O)[C@H](Cc1ccc(OCc2ccccc2)cc1)N(C)CC(=O)O | < 4.30 | 5.10 | 
13 | C#CCN(C)[C@H](C)Cc1ccc(OCc2ccccc2)cc1 | 6.79 | 8.30 | 
14 | C[C@H](Cc1ccc(OCc2cc(F)cc(F)c2)cc1)N(C)CC(=O)O | < 4.30 | 6.04 | 
15 | C[C@H](Cc1ccc(OCc2ccccc2Cl)cc1)N(C)CC(=O)O | < 4.30 | 6.15 | 
16 | COc1cccc(COc2ccc(C[C@@H](C)N(C)CC(=O)O)cc2)c1 |  | 5.68 | 
17 | C[C@H](Cc1ccc(OCc2ccc(Cl)c(Cl)c2)cc1)N(C)CC(=O)O | 4.38 | 6.66 | efflux ratio at 1 h, 10 µM (P-gp (MDR1)): 3.07; remaining at 4 h, 5 µM [4]: ≥ 75%; remaining at 4 h, 5 µM [5]: ≥ 75%; remaining at 1 h, 1 µM [6]: 89.5%; remaining at 1 h, 1 µM [7]: ≥ 90%; remaining at 1 h, 1 µM [8]: ≥ 90%; Activity (Mus musculus [9]): Non-Toxic; Tmax [10]: 5 min; Cmax [11]: 16200 ng/mL; AUC(0-t) at 24 h [12]: 82000 ng·h/mL; half-life [13]: 3.97 h; Tmax [14]: 4 h; Cmax [15]: 455 ng/mL; AUC(0-t) at 24 h [16]: 7450 ng·h/mL; Kp at 24 h [17]: 0.09; Activity (Mus musculus [18]): Non-Toxic; Activity (Mus musculus [19]): Non-Toxic; efflux ratio at 1 h, 10 µM [3]: 1.45
18 | C[C@H](Cc1ccc(OCc2cc(Cl)ccc2Cl)cc1)N(C)CC(=O)O | < 4.30 | 5.86 | 
19 | C[C@H](Cc1ccc(OCc2cccc([N+](=O)[O-])c2)cc1)N(C)CC(=O)O | < 4.30 | 5.36 | 
20 | C[C@H](Cc1ccc(OCc2ccccc2C#N)cc1)N(C)CC(=O)O | < 4.30 | 4.85 | 
21 | CN(CC(=O)O)[C@H](COCc1ccccc1)Cc1ccc(OCc2ccccc2)cc1 | < 4.30 | 5.10 | 
22 | C[C@H](Cc1ccc(OCc2ccc(Cl)cc2)cc1)N(C)CC(=O)O | 3.66 | 6.06 | 
23 | CN(CC(=O)O)[C@H](CO)Cc1ccc(OCc2ccccc2)cc1 | < 4.30 | 5.99 | 
24 | COC(=O)c1ccc(COc2ccc(C[C@@H](C)N(C)CC(=O)O)cc2)cc1 | < 4.30 |  | 
